Experimental data reported in ChEMBL document CHEMBL3351281, “1,3,4-Oxadiazole-containing histone deacetylase inhibitors: anticancer activities in cancer cells” (J Med Chem, 2014).
Calls of active or inactive are those of the source. No cut-off for these calls is given here.

Legend:
U-937 [1] = test: Induction of cell cycle arrest in human U937 cells assessed as accumulation at S phase at 5 uM after 48 hrs by propidium iodide staining based FACS method; assay type: functional
In short: (§1)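 U937 cells treated at 0.1, 1, 5, 10 and 25 μM for 24 and 48 h, with reference drugs at 5 μM as positive controls. Cell-cycle distribution measured, with accumulation in S phase scored.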

U-937 [2] = test: Induction of apoptosis in human U937 cells assessed as accumulation at pre-G1 phase at 5 uM after 48 hrs by propidium iodide staining based FACS method; assay type: functional
In short: (§2)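 U937 cells exposed to 0.1, 1, 5, 10 and 25 μM for 24 and 48 h. Reference drugs at 5 μM served as positive controls. Apoptosis taken as the percentage of cells in the pre-G1 peak.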

Histone deacetylase 4 = Histone deacetylase 4 (Homo sapiens, UniProt P56524); test: Inhibition of human recombinant HDAC4 using non-histone trifluoroacetyl lysine substrate pre-incubated at room temperature for 15 mins before substrate addition by fluorimetric assay
[3] = molecular target: T1, Protein deacetylase HDAC6 (Homo sapiens, UniProt Q9UBN7); test: Inhibition of human recombinant HDAC6 pre-incubated at room temperature for 15 min before substrate addition by fluorimetric assay
T1 sequence (Q9UBN7 whole entry): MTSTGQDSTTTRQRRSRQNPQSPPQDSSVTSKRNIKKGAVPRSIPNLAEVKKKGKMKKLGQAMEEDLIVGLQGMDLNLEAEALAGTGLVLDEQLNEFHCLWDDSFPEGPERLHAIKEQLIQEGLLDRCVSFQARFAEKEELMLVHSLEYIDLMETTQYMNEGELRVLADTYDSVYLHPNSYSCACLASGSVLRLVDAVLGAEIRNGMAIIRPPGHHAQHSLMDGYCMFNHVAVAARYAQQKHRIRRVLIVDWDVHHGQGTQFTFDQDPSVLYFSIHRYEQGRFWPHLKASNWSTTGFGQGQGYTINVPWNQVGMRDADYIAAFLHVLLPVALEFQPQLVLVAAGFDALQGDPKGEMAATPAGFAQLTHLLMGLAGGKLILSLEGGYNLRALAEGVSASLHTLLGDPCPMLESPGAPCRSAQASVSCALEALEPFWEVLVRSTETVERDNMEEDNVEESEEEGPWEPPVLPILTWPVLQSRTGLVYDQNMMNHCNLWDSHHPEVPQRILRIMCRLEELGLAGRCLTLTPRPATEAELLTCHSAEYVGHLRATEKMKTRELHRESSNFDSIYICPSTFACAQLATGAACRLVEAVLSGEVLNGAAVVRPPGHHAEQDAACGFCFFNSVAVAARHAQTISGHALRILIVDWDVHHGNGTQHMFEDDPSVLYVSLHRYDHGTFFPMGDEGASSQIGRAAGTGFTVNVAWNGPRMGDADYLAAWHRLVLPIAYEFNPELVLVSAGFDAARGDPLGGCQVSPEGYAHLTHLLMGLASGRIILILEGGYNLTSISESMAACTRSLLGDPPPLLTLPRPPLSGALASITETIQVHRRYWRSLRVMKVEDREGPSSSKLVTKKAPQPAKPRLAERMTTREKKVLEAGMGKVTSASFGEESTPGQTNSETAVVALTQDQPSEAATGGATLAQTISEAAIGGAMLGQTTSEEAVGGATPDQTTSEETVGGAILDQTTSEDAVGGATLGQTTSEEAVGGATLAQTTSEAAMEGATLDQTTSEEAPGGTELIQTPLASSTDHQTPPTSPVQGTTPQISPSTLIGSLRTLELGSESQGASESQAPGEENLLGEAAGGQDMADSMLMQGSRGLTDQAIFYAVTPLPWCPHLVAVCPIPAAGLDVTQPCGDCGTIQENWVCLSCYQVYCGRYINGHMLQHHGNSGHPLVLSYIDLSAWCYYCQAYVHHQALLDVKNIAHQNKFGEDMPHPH

Histone deacetylase 1 = Histone deacetylase 1 (Homo sapiens, UniProt Q13547); test: Inhibition of human recombinant HDAC1 using histone H3 substrate pre-incubated at room temperature for 15 mins before substrate addition by fluorimetric assay
U-937 [4] = test: Induction of granulocytic differentiation in human U937 cells assessed as increase in CD11c expression after 48 hrs by FACS method; assay type: functional, cell-based
In short: (§3)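 Granulocytic differentiation in U937 cells at 0.1, 1, 5, 10 and 25 μM for 24 and 48 h, with reference drugs at 5 μM as positive controls. Read-out was the percentage of CD11c-positive, propidium iodide-negative cells.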

U-937 [5] = test: Induction of granulocytic differentiation in human U937 cells assessed as increase in CD11c expression at 5 uM after 48 hrs by FACS method; assay type: functional; in short: as §3
MOLM-13 = test: Antiproliferative activity against human MOLM13 cells after 48 hrs by Cell Titer GLo Assay; assay type: functional, cell-based; settings: MOLM-13, 48 h
In short: (§4)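 AML cells grown in RPMI with 10% fetal calf serum, antibiotics, amphotericin-B, 10 mM HEPES and 2 mM glutamine, kept at 200 000 cells/mL. Exponentially growing cells seeded in duplicate in 6-well plates (2 × 10⁵ cells/well), treated 24 h later at 1 to 50 μM for 48 h. Viability by Cell Titer GLo.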

[6] = Antiproliferative activity against human U937 cells after 48 hrs by Cell Titer GLo Assay; assay type: functional, cell-based; settings: U-937, 48 h; in short: as §4
[7] = Antiproliferative activity against human HCT116 cells after 48 hrs by MTT assay; assay type: functional, cell-based; settings: HCT-116, 48 h
In short: (§5)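 Solid tumour cells grown in RPMI with 10% fetal calf serum and penicillin. Exponentially growing cells seeded in sextuplicate in 96-well plates (3 × 10³ cells/well), treated 24 h later at 1 to 50 μM for 48 h. Viability read by MTT.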

U2OS = test: Antiproliferative activity against human U2OS cells after 48 hrs by MTT assay; assay type: functional, cell-based; in short: as §5
[8] = Antiproliferative activity against human HL60 cells after 48 hrs by Cell Titer GLo Assay; assay type: functional, cell-based; settings: HL-60, 48 h; in short: as §4
A549 = test: Antiproliferative activity against human A549 cells after 48 hrs by MTT assay; assay type: functional, cell-based; settings: A549, 48 h; in short: as §5
U-937 [9] = test: Induction of cell cycle arrest in human U937 cells assessed as accumulation at S phase at 1 uM after 48 hrs by propidium iodide staining based FACS method; assay type: functional; in short: as §1
cells = assay type: functional; settings: Homo sapiens, U-937, 24 h
[10] = Antiproliferative activity against human KG1 cells after 48 hrs by Cell Titer GLo Assay; assay type: functional, cell-based; settings: KG-1, 48 h; in short: as §4
U-937 [11] = test: Induction of apoptosis in human U937 cells assessed as accumulation at pre-G1 phase after 48 hrs by propidium iodide staining based FACS method; assay type: functional, cell-based; in short: as §2
[12] = Antiproliferative activity against human SANTO cells after 48 hrs by MTT assay; assay type: functional, cell-based; in short: as §5
MDA-MB-468 = test: Antiproliferative activity against human MDA-MB-468 cells after 48 hrs by MTT assay; assay type: functional, cell-based; settings: MDA-MB-468, 48 h; in short: as §5
HEL = test: Antiproliferative activity against human HEL cells after 48 hrs by Cell Titer GLo Assay; assay type: functional, cell-based; in short: as §4
M14 = test: Antiproliferative activity against human M14 cells after 48 hrs by MTT assay; assay type: functional, cell-based; settings: M14, 48 h; in short: as §5
HCC1937 = test: Antiproliferative activity against human HCC1937 cells after 48 hrs by MTT assay; assay type: functional, cell-based; settings: HCC1937, 48 h; in short: as §5
U-937 [13] = test: Induction of cell cycle arrest in human U937 cells assessed as accumulation at S phase at 0.1 to 25 uM after 48 hrs by propidium iodide staining based FACS method; assay type: functional; in short: as §1
SW-620 = test: Antiproliferative activity against human SW620 cells after 48 hrs by MTT assay; assay type: functional, cell-based; settings: SW-620, 48 h; in short: as §5
U-937 [14] = settings: Homo sapiens, at 2.5 µM
U-937 [15] = test: Induction of apoptosis in human U937 cells assessed as accumulation at pre-G1 phase at 25 uM after 48 hrs by propidium iodide staining based FACS method; assay type: functional; in short: as §2

Histone deacetylase 4, sequence (P56524 whole entry): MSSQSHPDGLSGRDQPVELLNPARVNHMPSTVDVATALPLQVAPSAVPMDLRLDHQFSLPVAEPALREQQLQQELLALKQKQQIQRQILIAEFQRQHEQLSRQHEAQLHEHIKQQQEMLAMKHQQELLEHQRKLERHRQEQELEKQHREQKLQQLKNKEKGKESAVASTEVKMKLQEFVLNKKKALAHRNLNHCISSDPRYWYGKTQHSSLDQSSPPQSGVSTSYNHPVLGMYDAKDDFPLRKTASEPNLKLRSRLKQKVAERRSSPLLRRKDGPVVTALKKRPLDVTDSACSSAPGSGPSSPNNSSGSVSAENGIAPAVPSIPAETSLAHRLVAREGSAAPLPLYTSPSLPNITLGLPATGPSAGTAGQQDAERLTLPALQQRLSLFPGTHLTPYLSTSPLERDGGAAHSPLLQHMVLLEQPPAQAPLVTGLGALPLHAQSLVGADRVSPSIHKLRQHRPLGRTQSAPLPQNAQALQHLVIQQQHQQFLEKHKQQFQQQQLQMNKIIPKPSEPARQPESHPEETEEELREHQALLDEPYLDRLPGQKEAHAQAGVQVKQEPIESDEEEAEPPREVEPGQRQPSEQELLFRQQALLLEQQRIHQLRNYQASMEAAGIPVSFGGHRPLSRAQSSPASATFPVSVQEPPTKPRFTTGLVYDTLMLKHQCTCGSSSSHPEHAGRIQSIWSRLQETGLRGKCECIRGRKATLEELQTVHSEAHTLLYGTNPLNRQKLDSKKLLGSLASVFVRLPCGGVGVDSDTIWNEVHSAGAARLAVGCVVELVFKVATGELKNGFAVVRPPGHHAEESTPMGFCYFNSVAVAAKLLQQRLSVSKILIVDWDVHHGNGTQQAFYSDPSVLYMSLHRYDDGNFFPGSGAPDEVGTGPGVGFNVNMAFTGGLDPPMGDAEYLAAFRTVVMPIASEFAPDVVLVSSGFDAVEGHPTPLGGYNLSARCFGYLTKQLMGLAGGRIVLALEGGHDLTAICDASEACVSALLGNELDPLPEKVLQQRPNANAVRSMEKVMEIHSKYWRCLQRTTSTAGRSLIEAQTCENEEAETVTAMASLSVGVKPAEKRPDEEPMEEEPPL
Histone deacetylase 1, sequence (Q13547 whole entry): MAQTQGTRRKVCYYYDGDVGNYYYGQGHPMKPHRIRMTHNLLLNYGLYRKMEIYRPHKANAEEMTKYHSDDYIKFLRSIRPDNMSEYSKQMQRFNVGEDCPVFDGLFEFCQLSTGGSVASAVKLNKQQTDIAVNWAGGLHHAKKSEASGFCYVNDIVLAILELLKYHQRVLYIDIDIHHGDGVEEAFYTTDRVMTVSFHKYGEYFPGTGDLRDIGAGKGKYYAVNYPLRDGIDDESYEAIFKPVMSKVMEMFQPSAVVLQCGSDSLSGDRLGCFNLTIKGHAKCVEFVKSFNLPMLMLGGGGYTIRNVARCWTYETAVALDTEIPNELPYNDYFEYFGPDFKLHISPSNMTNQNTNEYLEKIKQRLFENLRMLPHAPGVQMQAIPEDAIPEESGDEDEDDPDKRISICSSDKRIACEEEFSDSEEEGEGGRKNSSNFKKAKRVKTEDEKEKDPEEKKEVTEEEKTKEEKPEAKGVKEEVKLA

## O=C(CCCCCCC(=O)Nc1ccccc1)NO [VORINOSTAT]
U-937 [1]
  Activity: Active
U-937 [2]
  Activity: 48%

## Nc1ccccc1NC(=O)/C=C/c1ccc(-c2nnc(Cc3ccc4ccccc4c3)o2)cc1
Histone deacetylase 4
  IC50: > 20 µM
[3]
  IC50: > 20 µM
Histone deacetylase 1
  IC50: 2.4 µM

## Nc1ccccc1NC(=O)/C=C/c1ccc(-c2nnc(Cc3cccc4ccccc34)o2)cc1
Histone deacetylase 4
  IC50: > 20 µM
[3]
  IC50: > 20 µM
Histone deacetylase 1
  IC50: 1 µM
U-937 [4]
  Activity: Dose-dependent effect

## Nc1ccccc1NC(=O)/C=C/c1ccc(Cc2nnc(Cc3cccc4ccccc34)o2)cc1
Histone deacetylase 4
  IC50: > 20 µM
[3]
  IC50: > 20 µM
Histone deacetylase 1
  IC50: 4.1 µM

## Nc1ccccc1NC(=O)c1ccc(CNC(=O)OCc2cccnc2)cc1 [ENTINOSTAT]
U-937 [5]
  Activity: 47%

## Nc1ccccc1NC(=O)c1ccc(-c2nnc(Cc3cccc4ccccc34)o2)cc1
Histone deacetylase 4
  IC50: > 20 µM
[3]
  IC50: 16.1 µM
Histone deacetylase 1
  IC50: 0.3 µM
U-937 [4]
  Activity: Dose-dependent effect

## Nc1ccccc1NC(=O)/C=C/c1ccc(-c2nnc(Cc3c[nH]c4ccccc34)o2)cc1
Histone deacetylase 4
  IC50: > 20 µM
[3]
  IC50: > 20 µM
Histone deacetylase 1
  IC50: 1.5 µM

## Nc1ccccc1NC(=O)c1ccc(Cc2nnc(Cc3cccc4ccccc34)o2)cc1
MOLM-13
  IC50: 1.6 µM
[6]
  IC50: 1.8 µM
Histone deacetylase 4
  IC50: > 20 µM
U-937 [5]
  Activity: 45%
[7]
  IC50: 24.7 µM
U2OS
  IC50: 20.4 µM
[8]
  IC50: 2.8 µM
[3]
  IC50: 8.9 µM
A549
  IC50: 23.6 µM
Histone deacetylase 1
  IC50: 0.2 µM
U-937 [9]
  Activity: Active
cells
  inhibition at 2.5 µM: 75%
[10]
  IC50: 1.8 µM
U-937 [11]
  Activity: Dose-dependent effect
[12]
  IC50: 17.4 µM
MDA-MB-468
  IC50: 19.6 µM
HEL
  IC50: 2 µM
M14
  IC50: 43.3 µM
U-937 [4]
  Activity: Dose-dependent effect
HCC1937
  IC50: 29.8 µM
U-937 [13]
  Activity: Active
SW-620
  IC50: 6.7 µM

## O=C(NO)c1ccc(Cc2nnc(Cc3cccc4ccccc34)o2)cc1
Histone deacetylase 4
  IC50: 7.8 µM
[3]
  IC50: 1.2 µM
Histone deacetylase 1
  IC50: 0.2 µM
U-937 [11]
  Activity: Dose-dependent effect
U-937 [13]
  Activity: Active

## O=C(/C=C/c1ccc(-c2nnc(Cc3c[nH]c4ccccc34)o2)cc1)NO
Histone deacetylase 4
  IC50: 15.2 µM
[3]
  IC50: 0.03 µM
Histone deacetylase 1
  IC50: 0.6 µM

## O=C(/C=C/c1ccc(-c2nnc(Cc3cccc4ccccc34)o2)cc1)NO
Histone deacetylase 4
  IC50: > 20 µM
[3]
  IC50: 0.06 µM
Histone deacetylase 1
  IC50: 0.8 µM

## O=C(/C=C/c1ccc(Cc2nnc(Cc3cccc4ccccc34)o2)cc1)NO
MOLM-13
  IC50: 2.2 µM
[6]
  IC50: 7.8 µM
Histone deacetylase 4
  IC50: > 20 µM
U-937 [14]
  inhibition: Active
U-937 [15]
  Activity: 74%
[7]
  IC50: 21.3 µM
U2OS
  IC50: 50 µM
[8]
  IC50: 6 µM
[3]
  IC50: 0.03 µM
A549
  IC50: 29.5 µM
Histone deacetylase 1
  IC50: 0.2 µM
[10]
  IC50: 2.6 µM
U-937 [11]
  Activity: Dose-dependent effect
[12]
  IC50: 24 µM
MDA-MB-468
  IC50: 18.4 µM
HEL
  IC50: 4.1 µM
M14
  IC50: 45 µM
U-937 [4]
  Activity: Dose-dependent effect
U-937 [2]
  Activity: 58%
HCC1937
  IC50: 33.6 µM
SW-620
  IC50: 5.1 µM

## O=C(NO)c1ccc(-c2nnc(Cc3cccc4ccccc34)o2)cc1
Histone deacetylase 4
  IC50: > 20 µM
[3]
  IC50: 4.1 µM
Histone deacetylase 1
  IC50: 9.9 µM
